We go through two compounds from article PMC5488126 (CPT: Pharmacometrics & Systems Pharmacology, 2017).

Structures are written as SMILES.

In one data set the test system is circulating platelets. The experiment in a line: Rat platelet count study fitted to myelosuppression model. It counts as in vivo, Han Wistar rat. The following applies: for platelet changes in rat: oral.
A short description of data set [1]: Rat PK model of AZD5153 plasma concentrations. The following applies: oral, population typical estimate (RSE), estimated from observed data. It is filed as in vivo, Han Wistar rat. A digest of the protocol: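 Female Han Wistar rats, 9–10 weeks old, were dosed orally in 0.5% hydroxymethylcellulose with 0.1% Tween80. Plasma was taken 2 h postdose on days 1, 4 and 7 and measured by LC-MS/MS. Data were fitted to a one-compartment model with first-order absorption, with ka and clearance fixed from a separate toxicology study and volume estimated. Fitting used FOCE-ELS and included between-subject variability.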

The subject of data set [2] is platelet counts. Particulars: human, BM dysfunction simulations. In a few lines: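 The Friberg platelet model was extended with a capacity term fr on the proliferating compartment. fr rose linearly from a baseline fraction of 0.65 (initial Circ0 61.2 ×10⁹/L) over recovery durations of 1 h and 10, 30, 100, 300 and 1,000 days. Runs used slope 0 (recovery only) or 0.45 with 300 mg q.d. for 98 days. Schedules compared over 300-day recovery were 300 mg q.d. continuous, b.i.d. 3 on 4 off, and q.d. 7 on 7 off. fr was also varied from 0.25 to 1.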

In data set [3] the test system is platelet counts. The experiment in a line: Simulation of human platelet counts with healthy BM. The following applies: healthy simulations, converted from rat slope using fu.
For data set [4] the following is noted: cited from earlier work.

Consider `COc1nnc2ccc(N3CCC(c4ccc(OCCN5CCN(C)C(=O)[C@H]5C)cc4)CC3)nn12` [AZD5153, (3R)‐4‐[2‐[4‐[1‐(3‐methoxy‐[1,2,4]triazolo[4,3‐b]pyridazin‐6‐yl)‐4‐piperidyl]phenoxy]ethyl]‐1,3‐dimethyl‐piperazin‐2‐one], for which the “platelet changes in rat” value in the data set with circulating platelets (0.1 mg/kg q.d.) is recorded as “negligible platelet changes”; with circulating platelets (1 mg/kg q.d.) it was “clear effects”; with circulating platelets (1.5 mg/kg b.i.d. (3 on 4 off)), “clear effects”. Moreover, the slopeAZD5153 with circulating platelets (rat platelet PD model, total concentrations, population typical estimate (RSE)) is recorded as 0.09 (14) 1/(μmol/L); in the data set with platelet counts [3], 0.45 1/(μmol/L). For the same compound, the V in data set [1] is listed as 0.39 (16) L/kg. Besides, in the data set with platelet counts [2], the “Recovery +drug induced myelosuppression: slopeAZD5153” value is reported as 0.45 1/(μmol/L).
`Cc1sc2c(c1C)C(c1ccc(Cl)cc1)=N[C@@H](CC(=O)Nc1ccc(O)cc1)c1nnc(C)n1-2` [OTX015]: the “frequency of severe TCP by pretreatment baseline” value in data set [4] (OTX015 phase 1 trial) is given as “severe TCP was more frequent in patients with low platelet counts at pretreatment baseline”. For the same compound, the “dose-limiting toxicity in patients” value in data set [4] (phase I, nonleukemia hematological malignancies) was “thrombocytopenia (TCP) as a dose‐limiting toxicity (DLT)”.
